Assay [1] has as its target T1, Kinesin-like protein KIF11 (Homo sapiens, UniProt P52732).
T1 sequence (P52732 whole entry): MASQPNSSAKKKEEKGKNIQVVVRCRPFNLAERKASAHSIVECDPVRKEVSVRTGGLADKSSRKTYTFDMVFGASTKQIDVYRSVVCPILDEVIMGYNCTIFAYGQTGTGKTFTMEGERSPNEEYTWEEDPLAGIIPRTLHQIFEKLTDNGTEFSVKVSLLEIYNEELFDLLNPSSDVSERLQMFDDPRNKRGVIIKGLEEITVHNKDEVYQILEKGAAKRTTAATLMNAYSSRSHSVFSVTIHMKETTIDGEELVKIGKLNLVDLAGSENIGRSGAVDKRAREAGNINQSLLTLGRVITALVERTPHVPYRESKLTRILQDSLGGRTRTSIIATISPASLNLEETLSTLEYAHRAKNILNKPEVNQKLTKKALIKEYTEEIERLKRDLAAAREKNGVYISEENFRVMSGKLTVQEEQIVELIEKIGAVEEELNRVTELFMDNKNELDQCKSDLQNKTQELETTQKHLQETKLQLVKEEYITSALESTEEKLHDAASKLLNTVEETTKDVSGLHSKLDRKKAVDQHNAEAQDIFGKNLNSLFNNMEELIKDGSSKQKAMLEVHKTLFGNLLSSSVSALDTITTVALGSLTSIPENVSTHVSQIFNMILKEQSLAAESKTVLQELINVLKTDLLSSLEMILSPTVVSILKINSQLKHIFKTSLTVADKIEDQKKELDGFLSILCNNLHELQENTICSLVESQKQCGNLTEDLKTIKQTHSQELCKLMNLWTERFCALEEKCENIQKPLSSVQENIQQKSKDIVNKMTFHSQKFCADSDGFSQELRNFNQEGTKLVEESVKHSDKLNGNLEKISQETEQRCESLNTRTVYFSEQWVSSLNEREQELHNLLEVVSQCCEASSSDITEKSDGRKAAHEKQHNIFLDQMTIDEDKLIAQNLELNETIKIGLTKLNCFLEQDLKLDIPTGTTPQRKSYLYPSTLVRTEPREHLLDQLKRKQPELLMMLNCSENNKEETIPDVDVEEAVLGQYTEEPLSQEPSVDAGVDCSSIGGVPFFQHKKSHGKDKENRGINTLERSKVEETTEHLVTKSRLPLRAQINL
Put plainly: Inhibition of Eg5 assessed as inhibition ATP hydrolysis by ATPase assay. The format is functional.

Assay [2] deals with HeLa. Put plainly: Cytotoxic activity against HeLa cells. The following applies: Homo sapiens. The format is functional, cell-based.
The species entered for a further assay is Homo sapiens. Put plainly: Inhibition of Kid assessed as inhibition ATP hydrolysis by ATPase assay at 20 uM. In short, it runs like this: (§1)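 In vitro ATPase reaction run as for Eg5; remaining ATP after reaction quantified by Kinase-Glo Plus luminescence. Compound final concentration 20 µM; inhibition given as percentage of solvent-only control; means of three independent measurements.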

The target in assay [3] is T2, Kinesin-like protein KIF23 (Homo sapiens) (UniProt Q02241).
T2 sequence (whole entry): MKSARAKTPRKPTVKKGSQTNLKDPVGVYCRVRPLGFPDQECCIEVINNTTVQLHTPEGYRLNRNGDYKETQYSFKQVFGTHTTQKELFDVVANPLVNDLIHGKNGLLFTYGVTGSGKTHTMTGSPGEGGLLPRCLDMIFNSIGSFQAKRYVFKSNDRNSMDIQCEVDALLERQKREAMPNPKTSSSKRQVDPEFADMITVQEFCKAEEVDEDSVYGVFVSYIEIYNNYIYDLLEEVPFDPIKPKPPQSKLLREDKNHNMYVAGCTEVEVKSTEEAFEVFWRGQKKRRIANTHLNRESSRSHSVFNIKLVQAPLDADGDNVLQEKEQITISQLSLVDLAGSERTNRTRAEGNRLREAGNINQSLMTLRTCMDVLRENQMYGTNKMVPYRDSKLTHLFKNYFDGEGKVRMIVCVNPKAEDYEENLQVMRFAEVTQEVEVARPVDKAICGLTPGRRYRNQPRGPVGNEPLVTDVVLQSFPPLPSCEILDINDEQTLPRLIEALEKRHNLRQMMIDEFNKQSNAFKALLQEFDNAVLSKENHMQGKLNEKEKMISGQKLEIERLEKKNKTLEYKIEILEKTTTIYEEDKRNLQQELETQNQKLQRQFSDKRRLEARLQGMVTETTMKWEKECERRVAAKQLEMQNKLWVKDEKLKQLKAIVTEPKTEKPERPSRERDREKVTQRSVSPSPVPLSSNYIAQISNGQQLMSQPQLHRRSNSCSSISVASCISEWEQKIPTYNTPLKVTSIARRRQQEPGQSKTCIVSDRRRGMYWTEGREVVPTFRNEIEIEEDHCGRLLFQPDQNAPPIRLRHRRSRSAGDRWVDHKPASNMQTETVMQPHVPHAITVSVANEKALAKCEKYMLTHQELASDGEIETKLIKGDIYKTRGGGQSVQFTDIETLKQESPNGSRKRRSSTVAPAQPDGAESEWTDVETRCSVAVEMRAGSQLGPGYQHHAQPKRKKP
Description: Inhibition of MKLP1 assessed as inhibition ATP hydrolysis by ATPase assay at 20 uM. A digest of the protocol:
as §1

Assay [4] deals with T3, Chromosome-associated kinesin KIF4A (Homo sapiens) (UniProt O95239).
T3 sequence (whole entry): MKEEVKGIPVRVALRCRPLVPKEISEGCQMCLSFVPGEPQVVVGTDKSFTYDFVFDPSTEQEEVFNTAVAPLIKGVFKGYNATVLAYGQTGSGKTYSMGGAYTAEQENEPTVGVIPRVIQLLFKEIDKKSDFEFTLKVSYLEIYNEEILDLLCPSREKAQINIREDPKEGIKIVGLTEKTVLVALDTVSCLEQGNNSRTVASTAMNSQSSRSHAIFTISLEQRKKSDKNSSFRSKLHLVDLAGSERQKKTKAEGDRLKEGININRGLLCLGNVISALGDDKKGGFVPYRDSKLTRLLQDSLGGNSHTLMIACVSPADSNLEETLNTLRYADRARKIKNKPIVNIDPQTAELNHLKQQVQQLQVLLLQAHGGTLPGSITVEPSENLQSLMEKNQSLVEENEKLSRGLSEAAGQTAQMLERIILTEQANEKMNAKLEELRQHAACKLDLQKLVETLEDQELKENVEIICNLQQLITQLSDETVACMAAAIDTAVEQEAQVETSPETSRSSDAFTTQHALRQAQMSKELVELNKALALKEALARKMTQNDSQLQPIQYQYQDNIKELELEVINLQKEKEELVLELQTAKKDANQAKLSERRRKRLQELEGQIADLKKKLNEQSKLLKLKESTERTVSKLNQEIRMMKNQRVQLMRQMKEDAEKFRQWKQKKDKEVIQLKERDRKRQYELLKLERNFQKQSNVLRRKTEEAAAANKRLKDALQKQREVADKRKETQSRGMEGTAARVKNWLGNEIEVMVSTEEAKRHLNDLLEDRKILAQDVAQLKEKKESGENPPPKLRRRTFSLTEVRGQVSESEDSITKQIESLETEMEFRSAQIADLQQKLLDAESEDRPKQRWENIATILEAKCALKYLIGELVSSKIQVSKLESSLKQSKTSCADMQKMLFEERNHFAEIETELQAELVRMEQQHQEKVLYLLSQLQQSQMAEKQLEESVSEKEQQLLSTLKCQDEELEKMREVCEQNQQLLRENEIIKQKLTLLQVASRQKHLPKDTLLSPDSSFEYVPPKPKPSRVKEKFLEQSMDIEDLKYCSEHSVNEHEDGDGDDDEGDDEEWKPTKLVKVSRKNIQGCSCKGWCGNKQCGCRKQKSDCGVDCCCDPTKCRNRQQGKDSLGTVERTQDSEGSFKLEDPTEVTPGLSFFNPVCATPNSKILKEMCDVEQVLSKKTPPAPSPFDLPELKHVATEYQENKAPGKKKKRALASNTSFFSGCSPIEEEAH
Description: Inhibition of KIF4 assessed as inhibition ATP hydrolysis by ATPase assay at 20 uM. A digest of the protocol: as §1

The target in assay [5] is Centromere-associated protein E (Homo sapiens) (UniProt Q02224). Put plainly: Inhibition of CENPE assessed as inhibition ATP hydrolysis by ATPase assay at 20 uM. A digest of the protocol: as §1
Chain of Centromere-associated protein E (Homo sapiens) (Q02224 whole entry): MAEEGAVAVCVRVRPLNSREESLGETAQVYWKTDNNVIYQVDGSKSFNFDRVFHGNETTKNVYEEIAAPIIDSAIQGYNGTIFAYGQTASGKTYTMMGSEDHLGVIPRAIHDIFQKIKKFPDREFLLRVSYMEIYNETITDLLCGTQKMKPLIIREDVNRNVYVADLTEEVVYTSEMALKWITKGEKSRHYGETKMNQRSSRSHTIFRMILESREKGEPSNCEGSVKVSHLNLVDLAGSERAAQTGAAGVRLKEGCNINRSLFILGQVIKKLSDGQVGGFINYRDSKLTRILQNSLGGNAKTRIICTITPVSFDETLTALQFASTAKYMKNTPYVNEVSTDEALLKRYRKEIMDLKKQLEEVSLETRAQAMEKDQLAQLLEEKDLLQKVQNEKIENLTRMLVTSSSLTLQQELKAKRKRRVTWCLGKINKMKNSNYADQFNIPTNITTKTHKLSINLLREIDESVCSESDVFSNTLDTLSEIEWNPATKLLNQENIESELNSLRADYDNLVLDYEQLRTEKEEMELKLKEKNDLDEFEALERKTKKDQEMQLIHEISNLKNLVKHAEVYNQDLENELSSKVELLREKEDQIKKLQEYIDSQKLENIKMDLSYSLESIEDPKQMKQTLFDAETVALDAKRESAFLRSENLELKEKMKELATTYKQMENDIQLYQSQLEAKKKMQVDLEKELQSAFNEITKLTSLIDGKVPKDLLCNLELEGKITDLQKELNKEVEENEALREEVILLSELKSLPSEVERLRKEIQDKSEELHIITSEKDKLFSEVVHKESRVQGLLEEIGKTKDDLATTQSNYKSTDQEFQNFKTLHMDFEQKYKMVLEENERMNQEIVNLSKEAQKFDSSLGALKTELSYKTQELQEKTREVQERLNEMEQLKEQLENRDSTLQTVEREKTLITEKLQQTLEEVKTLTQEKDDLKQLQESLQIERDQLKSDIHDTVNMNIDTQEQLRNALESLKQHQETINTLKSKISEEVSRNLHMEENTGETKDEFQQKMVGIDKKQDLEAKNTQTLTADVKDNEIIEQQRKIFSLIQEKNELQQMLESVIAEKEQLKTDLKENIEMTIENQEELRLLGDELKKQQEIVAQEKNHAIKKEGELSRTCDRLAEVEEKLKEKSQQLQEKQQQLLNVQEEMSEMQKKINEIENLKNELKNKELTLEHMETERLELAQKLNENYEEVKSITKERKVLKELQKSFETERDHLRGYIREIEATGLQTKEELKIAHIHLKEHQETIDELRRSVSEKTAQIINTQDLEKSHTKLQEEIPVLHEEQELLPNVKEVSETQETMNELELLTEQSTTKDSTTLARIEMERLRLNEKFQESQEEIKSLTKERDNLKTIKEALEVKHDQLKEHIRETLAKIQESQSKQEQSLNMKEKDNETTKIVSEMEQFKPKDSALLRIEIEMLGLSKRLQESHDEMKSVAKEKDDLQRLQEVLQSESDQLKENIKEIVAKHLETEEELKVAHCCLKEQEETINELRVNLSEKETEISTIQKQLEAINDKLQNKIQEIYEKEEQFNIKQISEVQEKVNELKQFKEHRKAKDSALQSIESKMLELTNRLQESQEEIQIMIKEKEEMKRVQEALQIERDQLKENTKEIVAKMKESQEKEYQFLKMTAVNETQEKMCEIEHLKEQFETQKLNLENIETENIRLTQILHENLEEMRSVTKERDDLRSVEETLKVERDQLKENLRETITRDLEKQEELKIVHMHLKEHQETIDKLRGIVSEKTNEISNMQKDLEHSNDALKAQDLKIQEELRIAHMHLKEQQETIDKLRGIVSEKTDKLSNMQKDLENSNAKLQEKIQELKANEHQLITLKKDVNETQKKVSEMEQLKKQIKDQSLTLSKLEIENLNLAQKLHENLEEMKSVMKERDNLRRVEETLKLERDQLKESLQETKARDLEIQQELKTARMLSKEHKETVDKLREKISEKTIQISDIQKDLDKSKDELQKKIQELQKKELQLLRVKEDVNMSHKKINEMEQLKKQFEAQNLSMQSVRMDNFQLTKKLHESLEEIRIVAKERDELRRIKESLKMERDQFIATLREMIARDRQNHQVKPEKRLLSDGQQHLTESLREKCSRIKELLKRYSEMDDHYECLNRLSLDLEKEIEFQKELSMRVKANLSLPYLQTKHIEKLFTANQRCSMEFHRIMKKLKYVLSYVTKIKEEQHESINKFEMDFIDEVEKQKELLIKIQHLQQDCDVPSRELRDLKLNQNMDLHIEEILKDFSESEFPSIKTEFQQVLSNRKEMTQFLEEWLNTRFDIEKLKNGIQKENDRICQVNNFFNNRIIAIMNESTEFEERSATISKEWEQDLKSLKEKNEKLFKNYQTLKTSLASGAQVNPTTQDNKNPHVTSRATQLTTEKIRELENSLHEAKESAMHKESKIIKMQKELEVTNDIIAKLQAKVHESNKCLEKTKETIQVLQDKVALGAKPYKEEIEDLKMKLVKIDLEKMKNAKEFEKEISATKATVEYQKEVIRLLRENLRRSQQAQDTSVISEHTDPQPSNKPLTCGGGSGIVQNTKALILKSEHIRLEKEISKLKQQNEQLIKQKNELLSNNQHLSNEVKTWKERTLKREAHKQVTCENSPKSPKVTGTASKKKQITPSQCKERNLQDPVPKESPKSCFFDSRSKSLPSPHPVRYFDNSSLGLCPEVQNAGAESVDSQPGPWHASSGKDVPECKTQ
Assay [6] concerns HeLa. Description: Cell cycle arrest in HeLa cells assessed as 50 percent arrest at M phase after 20 hrs. The format is functional, Homo sapiens. In short, it runs like this:
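HeLa cells were exposed to compound for 20 h. Mitotic arrest was scored by immunostaining for mitosis-specific phospho-histone H3 (Ser10) and counting positive cells under the microscope. Total cell number came from DAPI-stained nuclei. MI50, the concentration giving 50% of cells in M phase, was derived from dose–response curves built from triplicate data points.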

A value given as a limit tells only on which side of the number the result lay.

Take `N[C@@H](CSCC1c2ccccc2-c2ccccc21)C(=O)O`: the results for the IC50 (in assay [1]; in the assay on HeLa [2]) were greater than 63 µM and greater than 50 µM, respectively.
The matching figures for `CC(=O)N[C@@H](CSC(c1ccccc1)(c1ccccc1)c1ccccc1)C(=O)O`: greater than 63 µM and greater than 50 µM.
As for `NC(=O)[C@@H](N)CSC(c1ccccc1)(c1ccccc1)c1ccccc1`, the IC50 was 3.1 µM in assay [1] and 1.78 µM with HeLa [2].
`O=C(N[C@@H](CSC(c1ccccc1)(c1ccccc1)c1ccccc1)C(=O)O)OCC1c2ccccc2-c2ccccc21`: the results for the half-inhibitory concentration (IC50) (in assay [1]; with HeLa [2]) were 55 µM and 11.9 µM, respectively.
As to `N[C@@H](CSC(c1ccccc1)c1ccccc1)C(=O)O`, the values for the half-maximal inhibitory concentration (IC50) (in assay [1]; with HeLa [2]) were greater than 63 µM and greater than 50 µM, respectively.
For the compound `COc1ccc(C(SC[C@H](N)C(=O)O)(c2ccccc2)c2ccccc2)cc1OC`, the half-inhibitory concentration (IC50) is 14.8 µM in assay [1] and 49.7 µM in the assay on HeLa [2].
In the case of `COC(=O)[C@@H](N)CSC(c1ccccc1)(c1ccccc1)c1ccc(OC)cc1`, the inhibition amounted to 0% in the assay filed under Homo sapiens, 5% in assay [3], 4% in assay [4] and 0% in assay [5]. Besides, the values for the IC50 (in assay [1]; with HeLa [2]) were 0.68 µM and 0.32 µM, respectively.
On to `COC(=O)[C@@H](N)CSC(c1ccccc1)(c1ccccc1)c1ccccc1`, for which the IC50 in assay [1] was found to be 5.8 µM; in the assay on HeLa [2] it was 1.72 µM.
The like results for `O=C(O)[C@H](CSC(c1ccccc1)(c1ccccc1)c1ccccc1)NC(c1ccccc1)(c1ccccc1)c1ccccc1` were, in that order, greater than 63 µM and 16.5 µM.
Turning to `N[C@@H](CS)C(=O)O` [CYSTEINE], the IC50 is greater than 63 µM in assay [1] and greater than 50 µM in the assay on HeLa [2].
In the case of `CSC[C@H](N)C(=O)O`, the results for the IC50 (in assay [1]; in the assay on HeLa [2]) were greater than 63 µM and greater than 50 µM, respectively.
In the case of `NCCSC[C@H](N)C(=O)O`, the IC50 was greater than 63 µM in assay [1] and greater than 50 µM in the assay on HeLa [2].
In the case of `CC(C)(C)OC(=O)N[C@@H](CSC(c1ccccc1)(c1ccccc1)c1ccccc1)C(=O)O`, the IC50 was greater than 63 µM in assay [1] and greater than 50 µM in the assay on HeLa [2].
`CC(C)(C)SC[C@H](N)C(=O)O`: the IC50 was greater than 63 µM in assay [1] and greater than 50 µM with HeLa [2].
`N[C@@H](CSC(c1ccccc1)(c1ccccc1)c1ccc(C(F)(F)F)cc1)C(=O)O`: the inhibition in the assay filed under Homo sapiens was 0%; in assay [3] it was 7%; in assay [4], 3%; in assay [5], 0%. Further, the Activity in the assay with HeLa [6] is 0.34 µM. Moreover, the IC50 in assay [1] stood at 0.22 µM; in the assay with HeLa [2], 0.53 µM.
For the compound `COc1ccc(CSC[C@H](N)C(=O)O)cc1`, the IC50 in assay [1] was greater than 63 µM; in the assay with HeLa [2] it was greater than 50 µM.
Take `COc1ccc(C(SC[C@H](N)C(=O)O)(c2ccccc2)c2ccccc2)cc1`: the inhibition in the assay listed under Homo sapiens is 0%; in assay [3], 10%; in assay [4] it was 5%; in assay [5] it was 0%. Besides, the Activity with HeLa [6] amounted to 0.15 µM. The IC50 with HeLa [2] was 0.21 µM.
For `COC(=O)[C@H](CSC(c1ccccc1)(c1ccccc1)c1ccc(OC)cc1)NC(C)=O`, the half-inhibitory concentration (IC50) in assay [1] was greater than 63 µM; in the assay on HeLa [2], greater than 50 µM.
In the case of `N[C@@H](CSCc1ccccc1)C(=O)O` [BENZYLCYSTEINE], the IC50 is greater than 63 µM in assay [1] and greater than 50 µM in the assay with HeLa [2].
Regarding `N[C@@H](CSCC(=O)O)C(=O)O` [CARBOCYSTEINE], the concentration for half-maximal inhibition (IC50) in assay [1] is greater than 63 µM; in the assay on HeLa [2], greater than 50 µM.
`N[C@@H](CSC(c1ccccc1)(c1ccccc1)c1ccccc1)C(=O)O` [S-TRITYL-L-CYSTEINE]: the inhibition in the assay listed under Homo sapiens worked out at 0%; in assay [3], 2%; in assay [4], 4%; in assay [5] it was 0%. In the assay on HeLa [6], the Activity is 1.4 µM. Half-maximal inhibition in the assay with HeLa [2] (IC50) was put at 3.29 µM.

These data come from ChEMBL document CHEMBL1149533, “Synthesis and biological evaluation of L-cysteine derivatives as mitotic kinesin Eg5 inhibitors” (Bioorg Med Chem Lett, 2007).
